Experimental data from different studies.
Target: Muscarinic acetylcholine receptor M5 (CHRM5, Homo sapiens, UniProt P08912)
Concentration: 10 µM
Sequence (P08912 1-532, as in one of the studies): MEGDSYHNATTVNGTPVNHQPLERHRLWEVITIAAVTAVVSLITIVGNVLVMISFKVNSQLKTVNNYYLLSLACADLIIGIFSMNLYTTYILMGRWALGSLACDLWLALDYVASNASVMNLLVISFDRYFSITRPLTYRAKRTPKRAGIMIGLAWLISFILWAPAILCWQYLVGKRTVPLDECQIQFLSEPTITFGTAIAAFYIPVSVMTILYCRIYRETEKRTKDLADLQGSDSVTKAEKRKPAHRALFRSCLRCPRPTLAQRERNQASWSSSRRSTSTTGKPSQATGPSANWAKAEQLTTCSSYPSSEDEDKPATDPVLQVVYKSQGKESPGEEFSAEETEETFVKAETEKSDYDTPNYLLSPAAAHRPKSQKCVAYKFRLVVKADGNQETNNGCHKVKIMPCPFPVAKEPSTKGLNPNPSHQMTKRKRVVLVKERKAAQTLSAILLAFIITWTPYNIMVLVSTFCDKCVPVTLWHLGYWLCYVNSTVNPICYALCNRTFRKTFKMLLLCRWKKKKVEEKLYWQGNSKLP

`N#Cc1cc(Cn2c(N3CCCC3)nc3ccccc32)ccc1F` has an inhibition of 10.9% (ligand displacement).
For `O=C(c1ccc(Cl)cc1)N(Cc1ccccc1)C1CCCCC1`, the inhibition was -9.6% (cell-free assay).
`CNC(=N)NCCC[C@H](NC(=O)[C@H](CC(C)C)NC(=O)NNC(=O)[C@H](Cc1ccccc1)NC(=O)[C@H](CO)NC(=O)[C@H](CC(N)=O)NC(=O)[C@@H](Cc1ccncc1)NC(=O)[C@H](N)Cc1ccc(O)cc1)C(=O)N[C@@H](Cc1ccccc1)C(N)=O` gave an inhibition of 14.9% (ligand displacement).
`CCN(CC)c1ccc(C2Nc3ccc(C(=O)c4ccccc4)cc3NC3=C2C(=O)CC(C)(C)C3)cc1` (centres unmarked) has an inhibition of 20% (ligand displacement, radioligand).
The inhibition of `COc1cc(NC(C)=O)c(Cl)cc1C(=O)Nc1nccs1` is reported as -6.1% (cell-free assay).
`CN(C(=O)n1cnc(-c2ccc[n+]([O-])c2)c1)C1CCCCC1` has an inhibition of 8.59% (cell-free assay).
The inhibition of `CCCNc1nc2ccccc2n1Cc1ccc(Cl)cc1` is reported as 14.5% (ligand displacement).
`CO[C@@H](C)c1c(Nc2ccc([C@H](N(C)C(=O)C3CCS(=O)(=O)CC3)C(F)(F)F)cc2)cnc2cc(Cl)nn12` has an inhibition of 14.6% (ligand displacement).
